ChEMBL document CHEMBL1149559, “Synthesis and evaluation of amphiphilic cationic quinine-derived for antibacterial activity against methicillin-resistant Staphylococcus aureus” (Bioorg Med Chem Lett, 2007)
≈ marks a conversion by molar mass, not a printed value. Calls of active or inactive are those of the source. The calls are words filed in the database; no cut-off is given here.

Legend:
Staphylococcus aureus [1] = experiment: Antibacterial activity against methicillin-resistant Staphylococcus aureus CMAH 0515 by broth microdilution method; format: functional
Summary of the method: (§1)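 MIC and MBC by broth microdilution following NCCLS recommendations; values given in µg/mL.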

Staphylococcus aureus [2] = experiment: Antibacterial activity against methicillin-susceptible Staphylococcus aureus ATCC 25923 by broth microdilution method; format: functional; summary of the method: as §1
Staphylococcus aureus [3] = experiment: Antibacterial activity against methicillin-resistant Staphylococcus aureus CMAH 0430 by broth microdilution method; format: functional; summary of the method: as §1
Staphylococcus aureus [4] = experiment: Antibacterial activity against methicillin-resistant Staphylococcus aureus CMAH 0504 by broth microdilution method; format: functional; summary of the method: as §1
Staphylococcus aureus [5] = experiment: Antibacterial activity against Staphylococcus aureus by disk diffusion method; format: functional
Staphylococcus aureus [6] = experiment: Antibacterial activity against methicillin-resistant Staphylococcus aureus CMAH 0515 by disk diffusion method; format: functional
Staphylococcus aureus [7] = experiment: Antibacterial activity against methicillin-resistant Staphylococcus aureus CMAH 0504 at 30 ug/ml by disk diffusion method; format: functional; conditions: read-out: IZ
Staphylococcus aureus [8] = experiment: Antibacterial activity against methicillin-resistant Staphylococcus aureus CMAH 0430 by disk diffusion method; format: functional
Micrococcus luteus = experiment: Antibacterial activity against Micrococcus luteus CMCC(B)28001 by broth microdilution method; format: functional; summary of the method: as §1
Bacillus subtilis = experiment: Antibacterial activity against Bacillus subtilis ATCC 6633 by broth microdilution method; format: functional; summary of the method: as §1
Escherichia coli = experiment: Antibacterial activity against Escherichia coli ATCC 25922 by broth microdilution method; format: functional; summary of the method: as §1
[9] = Toxicity in human erythrocytes assessed as hemolytic activity at 1000 ug/ml after 1 hr; format: cell-based, Erythrocyte; conditions: read-out: Activity
Summary of the method: (§2)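 Human heparinised erythrocytes, PBS-washed, were used at about 1.0 × 10^9 cells/mL and mixed 1:1 with compound (1-2000 µg/mL) for 1 h at 37 °C. After centrifugation, supernatant OD540 was read. PBS set 0% lysis and 0.1% Triton X-100 set 100% lysis. Triplicates, confirmed in three independent experiments.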

[10] = Toxicity in human erythrocytes assessed as hemolytic activity at 2000 ug/ml after 1 hr; format: cell-based, Erythrocyte; conditions: read-out: Activity; summary of the method: as §2
[11] = Toxicity in human erythrocytes assessed as hemolytic activity at 250 ug/ml after 1 hr; format: cell-based, Erythrocyte; conditions: read-out: Activity; summary of the method: as §2
[12] = Toxicity in human erythrocytes assessed as hemolytic activity at 500 ug/ml after 1 hr; format: cell-based, Erythrocyte; conditions: read-out: Activity; summary of the method: as §2
Staphylococcus aureus [13] = experiment: Antibacterial activity against methicillin-susceptible Staphylococcus aureus ATCC 25923 at 15 ug/ml after 40 mins; format: functional, organism-based
Summary of the method: (§3)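 Time-kill assay. Mid-log cultures were diluted in Mueller–Hinton broth to a final inoculum of 3-5 × 10^5 cells/mL and incubated at 30 °C with 5, 10, 15 µg/mL (S. aureus ATCC 25923) or 2.5, 5, 10 µg/mL (MRSA CMAH 0504), alongside a drug-free growth control. Samples were washed, plated on MH agar and incubated 24 h at 30 °C for colony counts. Three independent experiments, each in triplicate.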

Pseudomonas aeruginosa = experiment: Antibacterial activity against Pseudomonas aeruginosa ATCC 27853 by broth microdilution method; format: functional; summary of the method: as §1
Staphylococcus aureus [14] = experiment: Antibacterial activity against methicillin-resistant Staphylococcus aureus CMAH 0504 at 10 ug/ml after 20 to 30 mins; format: functional, organism-based; summary of the method: as §3

| SMILES | inhibition zone (IZ) (Staphylococcus aureus [5]) | inhibition zone (IZ) (Staphylococcus aureus [6]) | zone of inhibition at 30 µg/mL (Staphylococcus aureus [7]) | inhibition zone (IZ) (Staphylococcus aureus [8]) | MBC (Micrococcus luteus) | MIC (Micrococcus luteus) | MBC (Bacillus subtilis) | MIC (Bacillus subtilis) | MBC (Staphylococcus aureus [2]) | MIC (Staphylococcus aureus [2]) | MBC (Staphylococcus aureus [1]) | MIC (Staphylococcus aureus [1]) | hemolysis at 1 h, 1000 ug/ml [9] | hemolysis at 1 h, 2000 ug/ml [10] | MBC (Staphylococcus aureus [3]) | MIC (Staphylococcus aureus [3]) | hemolysis at 1 h, 250 ug/ml [11] | MBC (Staphylococcus aureus [4]) | MIC (Staphylococcus aureus [4]) | hemolysis at 1 h, 500 ug/ml [12] | other results |
| --- | --- | --- | --- | --- | --- | --- | --- | --- | --- | --- | --- | --- | --- | --- | --- | --- | --- | --- | --- | --- | --- |
| C=C[C@H]1CN2CC[C@H]1C[C@H]2[C@H](O)c1ccnc2ccc(OC)cc12 |  |  |  |  |  |  |  |  |  |  |  |  |  |  |  |  |  |  |  |  | Activity (Staphylococcus aureus [1]): inactive; Activity (Staphylococcus aureus [2]): inactive; Activity (Staphylococcus aureus [3]): inactive; Activity (Staphylococcus aureus [4]): inactive |
| CCC(=O)O[C@@H]1CC(=O)O[C@H](C)C/C=C/C=C/[C@H](O)[C@H](C)C[C@H](CC=O)[C@H](O[C@@H]2O[C@H](C)[C@@H](O[C@H]3C[C@@](C)(O)[C@@H](OC(=O)CC)[C@H](C)O3)[C@H](N(C)C)[C@H]2O)[C@H]1OC [MIDECAMYCIN] | 27 mm |  |  |  |  |  |  |  |  |  |  |  |  |  |  |  |  |  |  |  |  |
| CN(C)[C@@H]1C(O)=C(C(N)=O)C(=O)[C@@]2(O)C(O)=C3C(=O)c4c(O)cccc4[C@@](C)(O)[C@H]3C[C@@H]12 [TETRACYCLINE] | 14 mm | 17 mm | 17 mm | 15 mm |  |  |  |  |  |  |  |  |  |  |  |  |  |  |  |  |  |
| CC1(C)S[C@@H]2[C@H](NC(=O)[C@H](N)c3ccccc3)C(=O)N2[C@H]1C(=O)O [AMPICILLIN] | 34 mm |  |  |  | 0.78 µg/mL (≈ 2.23 µM) | 0.39 µg/mL (≈ 1.12 µM) | 0.39 µg/mL (≈ 1.12 µM) | 0.39 µg/mL (≈ 1.12 µM) | 0.78 µg/mL (≈ 2.23 µM) | 0.39 µg/mL (≈ 1.12 µM) |  |  |  |  |  |  |  |  |  |  | MBC (Escherichia coli): 100 µg/mL (≈ 286 µM); MIC (Escherichia coli): 50 µg/mL (≈ 143 µM) |
| C=CC1C[N+]2(CC(=O)c3ccc(OC)cc3)CCC1CC2[C@H](O)c1ccnc2ccc(OC)cc12.[Br-] (stereo partly specified) |  |  |  |  | 12.5 µg/mL | 12.5 µg/mL | 25 µg/mL | 12.5 µg/mL | 12.5 µg/mL | 12.5 µg/mL | 50 µg/mL | 25 µg/mL | 0% | 0% | 50 µg/mL | 25 µg/mL | 0% | 50 µg/mL | 25 µg/mL | 0% |  |
| C[C@H]1COc2c(N3CCN(C)CC3)c(F)cc3c(=O)c(C(=O)O)cn1c23.C[C@H]1COc2c(N3CCN(C)CC3)c(F)cc3c(=O)c(C(=O)O)cn1c23.O [LEVOFLOXACIN] | 32 mm |  |  |  |  |  |  |  |  |  |  |  |  |  |  |  |  |  |  |  |  |
| O=C(N[C@H](CO)[C@H](O)c1ccc([N+](=O)[O-])cc1)C(Cl)Cl [CHLORAMPHENICOL] | 32 mm | 27 mm | 26 mm | 27 mm |  |  |  |  |  |  |  |  |  |  |  |  |  |  |  |  |  |
| C=CC1C[N+]2(CC(=O)c3ccccc3)CCC1CC2[C@H](O)c1ccnc2ccc(OC)cc12.[Br-] (stereo partly specified) |  |  |  |  | 12.5 µg/mL | 6.3 µg/mL | 25 µg/mL | 25 µg/mL | 25 µg/mL | 12.5 µg/mL | 25 µg/mL | 12.5 µg/mL | 0% | 5% | 25 µg/mL | 12.5 µg/mL | 0% | 25 µg/mL | 12.5 µg/mL | 0% |  |
| C=CC1C[N+]2(CC(=O)c3ccc([N+](=O)[O-])cc3)CCC1CC2[C@H](O)c1ccnc2ccc(OC)cc12.[Br-] (stereo partly specified) |  |  |  |  | 50 µg/mL | 25 µg/mL | 50 µg/mL | 25 µg/mL | 50 µg/mL | 25 µg/mL | 50 µg/mL | 50 µg/mL | 0% | 0% | 50 µg/mL | 50 µg/mL | 0% | 50 µg/mL | 50 µg/mL | 0% |  |
| C=CC1C[N+]2(CC(=O)c3cccc4ccccc34)CCC1CC2[C@H](O)c1ccnc2ccc(OC)cc12.[Br-] (stereo partly specified) | 26 mm | 25 mm | 23 mm | 26 mm | 3.13 µg/mL | 3.13 µg/mL | 6.25 µg/mL | 3.13 µg/mL | 3.13 µg/mL | 1.56 µg/mL | 1.56 µg/mL | 0.39 µg/mL | 17% | 55% | 1.56 µg/mL | 0.39 µg/mL | 0% | 1.56 µg/mL | 0.78 µg/mL | 9% | Activity (Staphylococcus aureus [13]): inactive; MBC (Escherichia coli): 100 µg/mL; MIC (Escherichia coli): 50 µg/mL; MIC (Pseudomonas aeruginosa): 100 µg/mL; Activity (Staphylococcus aureus [14]): Active |
| Cc1nnc(SCC2=C(C(=O)O)N3C(=O)[C@@H](NC(=O)Cn4cnnn4)[C@H]3SC2)s1 [CEFAZOLIN] | 30 mm |  |  | 2 mm |  |  |  |  |  |  |  |  |  |  |  |  |  |  |  |  |  |
| NC[C@H]1O[C@H](O[C@H]2[C@H](O)[C@@H](O[C@H]3O[C@H](CO)[C@@H](O)[C@H](N)[C@H]3O)[C@H](N)C[C@@H]2N)[C@H](O)[C@@H](O)[C@@H]1O [KANAMYCIN] | 28 mm |  |  |  | 0.39 µg/mL (≈ 0.805 µM) | 0.39 µg/mL (≈ 0.805 µM) | 6.25 µg/mL (≈ 12.9 µM) | 6.25 µg/mL (≈ 12.9 µM) | 0.78 µg/mL (≈ 1.61 µM) | 0.39 µg/mL (≈ 0.805 µM) |  |  |  |  |  |  |  |  |  |  | MBC (Escherichia coli): 0.39 µg/mL (≈ 0.805 µM); MIC (Escherichia coli): 0.39 µg/mL (≈ 0.805 µM) |
| C=CC1C[N+]2(CC(=O)c3ccc(Cl)cc3)CCC1CC2[C@H](O)c1ccnc2ccc(OC)cc12 (stereo partly specified) |  |  |  |  |  |  |  |  |  |  |  |  |  |  |  |  |  |  |  |  | Activity (Staphylococcus aureus [1]): inactive; Activity (Staphylococcus aureus [2]): inactive; Activity (Staphylococcus aureus [3]): inactive; Activity (Staphylococcus aureus [4]): inactive |
| C=C[C@H]1C[N@@]2CC[C@H]1C[C@H]2[C@H](O)c1ccnc2ccc(OC)cc12 [QUININE] |  |  |  |  |  |  |  |  |  |  |  |  | 0% | 0% |  |  | 0% |  |  | 0% |  |
| C=CC1C[N+]2(CC(=O)c3ccc(Br)cc3)CCC1CC2[C@H](O)c1ccnc2ccc(OC)cc12.[Br-] (stereo partly specified) | 24 mm | 22 mm | 22 mm | 23 mm | 6.25 µg/mL | 6.25 µg/mL | 6.25 µg/mL | 3.13 µg/mL | 6.25 µg/mL | 3.13 µg/mL | 6.25 µg/mL | 3.13 µg/mL | 7% | 25% | 6.25 µg/mL | 3.13 µg/mL | 0% | 12.5 µg/mL | 6.25 µg/mL | 0% | MIC (Escherichia coli): 100 µg/mL; MIC (Pseudomonas aeruginosa): 100 µg/mL |
| CN[C@H](CC(C)C)C(=O)N[C@H]1C(=O)N[C@@H](CC(N)=O)C(=O)N[C@H]2C(=O)N[C@H]3C(=O)N[C@H](C(=O)N[C@H](C(=O)O)c4cc(O)cc(O)c4-c4cc3ccc4O)[C@H](O)c3ccc(c(Cl)c3)Oc3cc2cc(c3O[C@@H]2O[C@H](CO)[C@@H](O)[C@H](O)[C@H]2O[C@H]2C[C@](C)(N)[C@H](O)[C@H](C)O2)Oc2ccc(cc2Cl)[C@H]1O [VANCOMYCIN] | 23 mm | 24 mm | 22 mm | 24 mm |  |  |  |  |  |  |  |  |  |  |  |  |  |  |  |  |  |
